From ChEMBL document CHEMBL4689842, “EUbOPEN Chemogenomics Library wave 1” (2021)

Test system: HEK-293T
Assay: Multiplex assay against HEK293T;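 on Population Tubulin-Different-Phenotype (%): share of the cells with healthy nuclei that show this phenotype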
Assay type: toxicity, cell-based
Conditions: human
How it was run: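 Live cells carried four stains from seeding: Hoechst33342, BioTracker Green Microtubule Cytoskeleton Dye, MitoTracker Red and Annexin V Alexa Fluor 680. They were imaged on a CQ1 microscope at 37°C and 5% CO2 after compound addition. Using CellPathfinder machine-learning gating, cells were split into Hoechst high-intensity objects or normal cells, normal cells into healthy, pyknosed or fragmented nuclei, and pyknosed cells into mitotic or apoptotic; tubulin, mitochondrial-mass and membrane-permeability phenotypes are per cents of healthy-nucleus cells.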

[1] = 12 h, 1 µM, compound concentration 1 uM, replicate 1
[2] = 12 h, 1 µM, compound concentration 1 uM, replicate 2
[3] = 12 h, 10 µM, compound concentration 10 uM, replicate 1
[4] = 12 h, 10 µM, compound concentration 10 uM, replicate 2
[5] = 24 h, 1 µM, compound concentration 1 uM, replicate 1
[6] = 24 h, 1 µM, compound concentration 1 uM, replicate 2
[7] = 24 h, 10 µM, compound concentration 10 uM, replicate 1
[8] = 24 h, 10 µM, compound concentration 10 uM, replicate 2

Compound: COc1ccc(-c2ccc3c(N4CCOCC4)nc(N4C[C@@H](C)O[C@@H](C)C4)nc3n2)cc1CO [Ku-0063794]
- Population Apoptotic (%) [1]: 17%
- Population Fragmented Nuclei (%) [1]: 21%
- Population Healthy Nuclei (%) [1]: 63%
- Population Hoechst High Intensity Objects (%) [1]: 20%
- Population Membrane Permeable-Phenotype (%) [1]: 6%
- Population Mitochondria Different-Phenotype (%) [1]: 3%
- Population Mitotic Cells (%) [1]: 82%
- Population Normal (%) [1]: 79%
- Population Pyknosed Nuclei (%) [1]: 14%
- Population Tubulin-Different-Phenotype (%) [1]: 3%
- Total Cell Count [1]: 492
- Population Apoptotic (%) [2]: 8%
- Population Fragmented Nuclei (%) [2]: 12%
- Population Healthy Nuclei (%) [2]: 82%
- Population Hoechst High Intensity Objects (%) [2]: 2%
- Population Membrane Permeable-Phenotype (%) [2]: 1%
- Population Mitochondria Different-Phenotype (%) [2]: 4%
- Population Mitotic Cells (%) [2]: 91%
- Population Normal (%) [2]: 97%
- Population Pyknosed Nuclei (%) [2]: 4%
- Population Tubulin-Different-Phenotype (%) [2]: 5%
- Total Cell Count [2]: 1701
- Population Apoptotic (%) [3]: 41%
- Population Fragmented Nuclei (%) [3]: 31%
- Population Healthy Nuclei (%) [3]: 63%
- Population Hoechst High Intensity Objects (%) [3]: 52%
- Population Membrane Permeable-Phenotype (%) [3]: 11%
- Population Mitochondria Different-Phenotype (%) [3]: 10%
- Population Mitotic Cells (%) [3]: 58%
- Population Normal (%) [3]: 47%
- Population Pyknosed Nuclei (%) [3]: 4%
- Population Tubulin-Different-Phenotype (%) [3]: 12%
- Total Cell Count [3]: 726
- Population Apoptotic (%) [4]: 40%
- Population Fragmented Nuclei (%) [4]: 11%
- Population Healthy Nuclei (%) [4]: 87%
- Population Hoechst High Intensity Objects (%) [4]: 27%
- Population Membrane Permeable-Phenotype (%) [4]: 4%
- Population Mitochondria Different-Phenotype (%) [4]: 15%
- Population Mitotic Cells (%) [4]: 60%
- Population Normal (%) [4]: 72%
- Population Pyknosed Nuclei (%) [4]: 1%
- Population Tubulin-Different-Phenotype (%) [4]: 17%
- Total Cell Count [4]: 1160
- Population Apoptotic (%) [5]: 19%
- Population Fragmented Nuclei (%) [5]: 19%
- Population Healthy Nuclei (%) [5]: 71%
- Population Hoechst High Intensity Objects (%) [5]: 11%
- Population Membrane Permeable-Phenotype (%) [5]: 8%
- Population Mitochondria Different-Phenotype (%) [5]: 2%
- Population Mitotic Cells (%) [5]: 80%
- Population Normal (%) [5]: 88%
- Population Pyknosed Nuclei (%) [5]: 8%
- Population Tubulin-Different-Phenotype (%) [5]: 7%
- Total Cell Count [5]: 554
- Population Apoptotic (%) [6]: 12%
- Population Fragmented Nuclei (%) [6]: 33%
- Population Healthy Nuclei (%) [6]: 64%
- Population Hoechst High Intensity Objects (%) [6]: 4%
- Population Membrane Permeable-Phenotype (%) [6]: 5%
- Population Mitochondria Different-Phenotype (%) [6]: 0%
- Population Mitotic Cells (%) [6]: 87%
- Population Normal (%) [6]: 95%
- Population Pyknosed Nuclei (%) [6]: 1%
- Population Tubulin-Different-Phenotype (%) [6]: 6%
- Total Cell Count [6]: 2828
- Population Apoptotic (%) [7]: 27%
- Population Fragmented Nuclei (%) [7]: 31%
- Population Healthy Nuclei (%) [7]: 65%
- Population Hoechst High Intensity Objects (%) [7]: 52%
- Population Membrane Permeable-Phenotype (%) [7]: 11%
- Population Mitochondria Different-Phenotype (%) [7]: 9%
- Population Mitotic Cells (%) [7]: 72%
- Population Normal (%) [7]: 47%
- Population Pyknosed Nuclei (%) [7]: 3%
- Population Tubulin-Different-Phenotype (%) [7]: 17%
- Total Cell Count [7]: 759
- Population Apoptotic (%) [8]: 12%
- Population Fragmented Nuclei (%) [8]: 26%
- Population Healthy Nuclei (%) [8]: 71%
- Population Hoechst High Intensity Objects (%) [8]: 24%
- Population Membrane Permeable-Phenotype (%) [8]: 9%
- Population Mitochondria Different-Phenotype (%) [8]: 4%
- Population Mitotic Cells (%) [8]: 88%
- Population Normal (%) [8]: 75%
- Population Pyknosed Nuclei (%) [8]: 2%
- Population Tubulin-Different-Phenotype (%) [8]: 32%
- Total Cell Count [8]: 1535

Compound: CN1CCN(C(=O)C(C)(C)c2ccc(C(=O)Nc3cn4cc(-c5cc(C(C)(C)C)cc(C(C)(C)C)c5)ccc4n3)cc2)CC1 [T3-CLK-N]
- Population Apoptotic (%) [1]: 14%
- Population Fragmented Nuclei (%) [1]: 15%
- Population Healthy Nuclei (%) [1]: 58%
- Population Hoechst High Intensity Objects (%) [1]: 12%
- Population Membrane Permeable-Phenotype (%) [1]: 5%
- Population Mitochondria Different-Phenotype (%) [1]: 7%
- Population Mitotic Cells (%) [1]: 85%
- Population Normal (%) [1]: 87%
- Population Pyknosed Nuclei (%) [1]: 25%
- Population Tubulin-Different-Phenotype (%) [1]: 9%
- Total Cell Count [1]: 642
- Population Apoptotic (%) [2]: 10%
- Population Fragmented Nuclei (%) [2]: 6%
- Population Healthy Nuclei (%) [2]: 84%
- Population Hoechst High Intensity Objects (%) [2]: 2%
- Population Membrane Permeable-Phenotype (%) [2]: 4%
- Population Mitochondria Different-Phenotype (%) [2]: 13%
- Population Mitotic Cells (%) [2]: 89%
- Population Normal (%) [2]: 97%
- Population Pyknosed Nuclei (%) [2]: 9%
- Population Tubulin-Different-Phenotype (%) [2]: 21%
- Total Cell Count [2]: 1407
- Population Apoptotic (%) [3]: 21%
- Population Fragmented Nuclei (%) [3]: 16%
- Population Healthy Nuclei (%) [3]: 46%
- Population Hoechst High Intensity Objects (%) [3]: 18%
- Population Membrane Permeable-Phenotype (%) [3]: 11%
- Population Mitochondria Different-Phenotype (%) [3]: 13%
- Population Mitotic Cells (%) [3]: 78%
- Population Normal (%) [3]: 81%
- Population Pyknosed Nuclei (%) [3]: 36%
- Population Tubulin-Different-Phenotype (%) [3]: 30%
- Total Cell Count [3]: 631
- Population Apoptotic (%) [4]: 23%
- Population Fragmented Nuclei (%) [4]: 3%
- Population Healthy Nuclei (%) [4]: 80%
- Population Hoechst High Intensity Objects (%) [4]: 4%
- Population Membrane Permeable-Phenotype (%) [4]: 4%
- Population Mitochondria Different-Phenotype (%) [4]: 26%
- Population Mitotic Cells (%) [4]: 76%
- Population Normal (%) [4]: 95%
- Population Pyknosed Nuclei (%) [4]: 15%
- Population Tubulin-Different-Phenotype (%) [4]: 63%
- Total Cell Count [4]: 884
- Population Apoptotic (%) [5]: 16%
- Population Fragmented Nuclei (%) [5]: 12%
- Population Healthy Nuclei (%) [5]: 76%
- Population Hoechst High Intensity Objects (%) [5]: 10%
- Population Membrane Permeable-Phenotype (%) [5]: 14%
- Population Mitochondria Different-Phenotype (%) [5]: 5%
- Population Mitotic Cells (%) [5]: 83%
- Population Normal (%) [5]: 89%
- Population Pyknosed Nuclei (%) [5]: 10%
- Population Tubulin-Different-Phenotype (%) [5]: 19%
- Total Cell Count [5]: 686
- Population Apoptotic (%) [6]: 4%
- Population Fragmented Nuclei (%) [6]: 10%
- Population Healthy Nuclei (%) [6]: 84%
- Population Hoechst High Intensity Objects (%) [6]: 4%
- Population Membrane Permeable-Phenotype (%) [6]: 9%
- Population Mitochondria Different-Phenotype (%) [6]: 8%
- Population Mitotic Cells (%) [6]: 95%
- Population Normal (%) [6]: 95%
- Population Pyknosed Nuclei (%) [6]: 5%
- Population Tubulin-Different-Phenotype (%) [6]: 40%
- Total Cell Count [6]: 1792
- Population Apoptotic (%) [7]: 27%
- Population Fragmented Nuclei (%) [7]: 20%
- Population Healthy Nuclei (%) [7]: 46%
- Population Hoechst High Intensity Objects (%) [7]: 21%
- Population Membrane Permeable-Phenotype (%) [7]: 8%
- Population Mitochondria Different-Phenotype (%) [7]: 23%
- Population Mitotic Cells (%) [7]: 72%
- Population Normal (%) [7]: 78%
- Population Pyknosed Nuclei (%) [7]: 33%
- Population Tubulin-Different-Phenotype (%) [7]: 56%
- Total Cell Count [7]: 614
- Population Apoptotic (%) [8]: 17%
- Population Fragmented Nuclei (%) [8]: 4%
- Population Healthy Nuclei (%) [8]: 88%
- Population Hoechst High Intensity Objects (%) [8]: 3%
- Population Membrane Permeable-Phenotype (%) [8]: 7%
- Population Mitochondria Different-Phenotype (%) [8]: 37%
- Population Mitotic Cells (%) [8]: 82%
- Population Normal (%) [8]: 96%
- Population Pyknosed Nuclei (%) [8]: 6%
- Population Tubulin-Different-Phenotype (%) [8]: 82%
- Total Cell Count [8]: 947
